The subject of data set [1] is HCT-116. The experiment in a line: Growth inhibition of human HCT116 cells after 48 hrs by sulforhodamine B assay. The class given is functional, cell-based. Conditions: HCT-116, 48 h. The procedure, abridged:
(§1)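 Cells were grown in RPMI-1640 with 10% FBS, penicillin, streptomycin and amphotericin B at 37 °C in 5% CO2, then treated for 48 h in triplicate wells. They were fixed with cold 50% TCA for 1 h at 4 °C, stained with 0.4% SRB in 1% acetic acid for 10 min at RT, and dissolved in 10 mM Tris (pH 10.5) before reading A570. Percent inhibition was calculated against untreated cells after blank subtraction. IC50 is the concentration giving a 50% reduction in net protein increase, reported as mean ± SEM from ≥3 independent runs.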

Data set [2] has as its system SK-N-SH. Briefly: Growth inhibition of human SK-N-SH cells after 48 hrs by sulforhodamine B assay. The class given is functional, cell-based. The procedure, abridged: as §1
In general terms: In SRB staining, fixed cells bind dye roughly in proportion to their protein.

In data set [3] the test system is SK-BR-3. The experiment in a line: Growth inhibition of human SK-BR-3 cells after 48 hrs by sulforhodamine B assay. The class given is functional, cell-based. The note with it: SK-BR-3, 48 h. The procedure, abridged: as §1
Data set [4] has as its system DU-145. Briefly: Growth inhibition of human DU145 cells after 48 hrs by sulforhodamine B assay. The data set is classed as functional, cell-based. The note with it: DU-145, 48 h. The procedure, abridged: as §1
Data set [5] relates to A549. Briefly: Growth inhibition of human A549 cells after 48 hrs by sulforhodamine B assay. The class given is functional, cell-based. The note with it: A549, 48 h. The procedure, abridged:
as §1

The subject of data set [6] is SK-BR-3. The experiment in a line: Selectivity ratio of IC50 for human SK-BR-3 cells to IC50 for human A549 cells. The data set is classed as functional.
For data set [7], the system named is SK-BR-3. Briefly: Selectivity ratio of IC50 for human SK-BR-3 cells to IC50 for human HCT116 cells. The class given is functional.
Data set [8] concerns SK-N-SH. The experiment in a line: Selectivity ratio of IC50 for human SK-BR-3 cells to IC50 for human SK-N-SH cells. The class given is functional.
Data set [9] deals with SK-BR-3. The experiment in a line: Selectivity ratio of IC50 for human SK-BR-3 cells to IC50 for human DU145 cells. The data set is classed as functional.
Data set [10] is described as follows: Growth inhibition of human MCF10A cells after 48 hrs by sulforhodamine B assay. The note with it: MCF-10A. The class given is cell-based. The procedure, abridged: as §1
Data set [11] concerns SK-BR-3. Briefly: Selectivity for human SK-BR-3 cells over human MCF10A cells.
Data set [12] in a line: Cytotoxicity against human MCF10A cells at 0.1 uM after 72 hrs by MTT assay. The data set is classed as cell-based. The note with it: mcf-10a. The procedure, abridged:
(§2)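 Cells were plated in 96-well plates with medium and treated after 24 h with five test concentrations, each in triplicate, for 72 h. They were then washed with PBS, and fresh medium plus MTT (stock 3 mg/mL in PBS) was added for 4 h at 37 °C. Formazan was dissolved in DMSO for 30 min, absorbance was read, and the data were converted to % cell viability.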
(In general: Tetrazolium dyes change colour on reduction, which living cells bring about.)

Data set [13] is described as follows: Cytotoxicity against human MCF10A cells at 0.3 uM after 72 hrs by MTT assay. The note with it: mcf-10a. The data set is classed as cell-based. The procedure, abridged:
as §2

A short description of data set [14]: Cytotoxicity against human MCF10A cells at 1 uM after 72 hrs by MTT assay. The data set is classed as cell-based. The note with it: mcf-10a. The procedure, abridged:
as §2

Data set [15] can be described thus: Cytotoxicity against human MCF10A cells at 3 uM after 72 hrs by MTT assay. Conditions: mcf-10a. The data set is classed as cell-based. The procedure, abridged:
as §2

Data set [16] is described as follows: Cytotoxicity against human MCF10A cells at 10 uM after 72 hrs by MTT assay. The data set is classed as cell-based. Conditions: mcf-10a. The procedure, abridged:
as §2

The term IC50 denotes the concentration that inhibits the measured activity by half. A high value points to weaker potency.

With `CO[C@@H]1CC=C2NN(c3ccc(Cl)cc3)C(=O)C[C@]2(C)O1`, the IC50 in [1] was found to be 35.7 µM; in data set [2], 31.7 µM; in [3], 28.7 µM; in data set [4], 24.2 µM; in [5] it was 25.5 µM.
In the same order, the values of `CO[C@@H]1CC=C2NN(c3cncnc3)C(=O)C[C@]2(c2ccccc2)O1` are 9.13 µM, 8.2 µM, 5.3 µM, 7.33 µM and 5.2 µM.
Turning to `CO[C@@H]1CC=C2NN(c3cc4ccccc4[nH]3)C(=O)C[C@]2(C)O1`, in data set [6], the Selectivity ratio stood at 5. The IC50 in data set [1] amounted to 18.3 µM; in data set [2] it was 19.5 µM; in data set [3] it was 4.1 µM; in [4], 14.4 µM; in data set [5], 3.92 µM.
For the compound `CO[C@@H]1CC=C2NN(c3cc(Cl)cc(Cl)c3)C(=O)C[C@]2(c2ccncc2)O1`, the IC50 in [1] came to 9.1 µM; in data set [2], 8.3 µM; in data set [3], 5.5 µM; in data set [4], 7.6 µM; in [5] it was 7.5 µM.
In the same order, the values of `CO[C@@H]1CC=C2NN(c3cc(Cl)cc(Cl)c3)C(=O)C[C@]2(C)O1` are 19.4 µM, 20.2 µM, 18.8 µM, 21.3 µM and 17.5 µM.
For `CO[C@@H]1CC=C2NN(c3ccc(C)cc3)C(=O)C[C@]2(C)O1`, in that order: 28.7 µM, 25.3 µM, 29.7 µM, 23.2 µM and 21.5 µM.
For `COc1cc(OC)cc(N2NC3=CC[C@@H](OC)O[C@@]3(c3ccccc3)CC2=O)c1`, in that order: 18.1 µM, 19.5 µM, 1.2 µM, 18.3 µM and 17.2 µM.
Consider `CO[C@@H]1CC=C2NN(c3ccc(C)cc3)C(=O)C[C@]2(c2ccccc2)O1`, for which the IC50 is 10.5 µM in data set [1]; 11.1 µM in [2]; 9.2 µM in [3]; 11.2 µM in [4]; 8.11 µM in data set [5].
For `CO[C@@H]1CC=C2NN(c3cc(F)cc(Cl)c3)C(=O)C[C@]2(c2ccccc2)O1`, in that order: 16.2 µM, 17.4 µM, 17.6 µM, 16.1 µM and 14.1 µM.
In the same order, the values of `CO[C@@H]1CC=C2NN(c3cccnc3)C(=O)C[C@]2(C)O1` are 17.1 µM, 19 µM, 15.2 µM, 16.4 µM and 14.3 µM.
In the same order, the values of `CO[C@@H]1CC=C2NN(c3ccc(C)cc3)C(=O)C[C@]2(c2ccncc2)O1` are 7.4 µM, 8.1 µM, 6.2 µM, 7.1 µM and 5.9 µM.
`CO[C@@H]1CC=C2NN(c3cc4ccccc4[nH]3)C(=O)C[C@]2(c2ccccc2)O1`: the Selectivity ratio in data set [6], in data set [7], in data set [8] and in data set [9] was 20 throughout. The IC50 in data set [1] is 8.2 µM; in data set [2], 9.1 µM; in [3], 0.53 µM; in [4] it was 7.9 µM; in data set [5], 8.67 µM; in data set [10], > 38 µM.
In the case of `CO[C@@H]1CC=C2NN(c3cc4ccccc4[nH]3)C(=O)C[C@]2(c2ccncc2)O1`, the Selectivity ratio in data set [6] amounted to 30; in [7], 30; in [8], 30; in [9], 30; in data set [11] it was 290. Besides, the Ratio in [11] is 290. For the same compound, the Activity entry in data set [12], in [13], in data set [14], in [15] and in data set [16] was “Non-toxic” each time. For the same compound, the IC50 in data set [1] is 4.35 µM; in [2], 3.9 µM; in data set [3] it was 0.15 µM; in [4], 4.1 µM; in [5], 4.05 µM; in [10], > 55 µM.
Take `COc1ccc(N2NC3=CC[C@@H](OC)O[C@@]3(c3ccccc3)CC2=O)cc1`: the IC50 in data set [1] was 11.3 µM; in [2], 10.4 µM; in data set [3], 8.4 µM; in [4], 10.1 µM; in [5], 7.1 µM.
`COc1cc(OC)cc(N2NC3=CC[C@@H](OC)O[C@@]3(c3ccncc3)CC2=O)c1`: the Selectivity ratio in data set [6] worked out at 30; in [7], 30; in data set [8], 30; in data set [9], 30; in data set [11] it was 290. The Ratio in data set [11] is on record as 290. In addition, the Activity entry in data set [12], in data set [13], in [14], in data set [15] and in [16] was “Non-toxic” throughout. The IC50 is 6.5 µM in [1]; 6.4 µM in [2]; 0.21 µM in data set [3]; 5.9 µM in [4]; 6.22 µM in data set [5]; > 51 µM in [10].
For `CO[C@@H]1CC=C2NN(c3cncnc3)C(=O)C[C@]2(C)O1`, in data set [6], the Selectivity ratio is reported as 5. Also, the IC50 was 15.1 µM in [1]; 16.6 µM in data set [2]; 3.4 µM in data set [3]; 17.1 µM in [4]; 4.1 µM in [5].
With `COc1cc(OC)cc(N2NC3=CC[C@@H](OC)O[C@@]3(C)CC2=O)c1`, the Selectivity ratio in [6] amounted to 5. The IC50 in data set [1] is 24.3 µM; in data set [2] it was 23.7 µM; in data set [3] it was 5.7 µM; in [4], 22.2 µM; in data set [5], 6.15 µM.

Values taken from ChEMBL document CHEMBL1629467, “Design and synthesis of novel tetrahydro-2H-Pyrano[3,2-c]pyridazin-3(6H)-one derivatives as potential anticancer agents” (Eur J Med Chem, 2010).
